This sample holds only a part of the variants without activity.
B1: tRNA (parent)
chain: GUUCCGUUGGCGUAAUGGUAACGCGUCUCCCUCCUAAGGAGAAGACUGCGGGUUCGAGUCCCGUACGGAACG

Variants of: B1
Assay: yeast fitness relative to wild type (ratio to wild type); higher = fitter; tRNA-Arg(CCU), competitive growth, 37 C, YPD
Method in brief: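 For this measurement, the tRNA-Arg(CCU) gene was varied by chemical synthesis at a 3% per-site mutation rate across 69 sites, and each variant was placed at the native genomic locus in Saccharomyces cerevisiae. The pooled strains went through a 24-hour competition in YPD at 37°C in six parallel replicates, with amplicons from start and end populations read by 100-nucleotide paired-end sequencing. Darwinian fitness relative to wild type followed from the change in each genotype's frequency. Genotypes needed ≥ 100 starting reads, and estimates < 0.5 were set to 0.5.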

Variant	yeast fitness
GUUCAGUUGGCGUAAUGAUAACGCGUCUCUCUCCUAAGGAGAAGACUCCGGGUUCGAGUCCCGUACGCAACG [C5A G18A C30U G48C G68C]	0.54
GUUCAGUUGGCGUAAUGGUAACGCGUCUCCCUCCUAAGGAGAAGACUGCGGGUUCGAGUCCCAUAUGGAACG [C5A G63A C66U]	0.651
GUUCAGUUGGCGUAAUGCUAACGCGUCUCCCUCCUAAGGAGAAGACUGCCGGUUCGAGUGCCGUACGGAGCG [C5A G18C G50C C60G A70G]	≤ 0.5
GUUCAGUUGGCGUAAUGGUAACGCGUCUCCCUCCUAAGGAAAAGACUGCGGGUUCGUGUCCCGUACGGAACG [C5A G41A A57U]	≤ 0.5
GUUCAGUUGGCGUAAUGGUAACGCGUCUCCCUCCUAAGGAGAAGACUACGGGUUCGAGUACCGUACGGAACG [C5A G48A C60A]	≤ 0.5
GUUCAGUUGGCGUAAUGGUAACGCGUCUCCCUCCUAAAGAGAAGACUGUGGGUUCGAGUCCCGUACGGAACG [C5A G38A C49U]	0.57
GUUCAGCUGGCGUAAUGGUAACGCGUCUCCCUCAUAAGGACAAGACUGCGGGUUCGAGUUCCGUACGGAUCG [C5A U7C C34A G41C C60U A70U]	≤ 0.5
GUUCAGUUGGCGUAAUGGUAACGCGUCUCCCUCCUAAGCAGAAGACUGCGGGUUCGAGUCCCAUACGGAACG [C5A G39C G63A]	≤ 0.5
GUUCAGUCGGCGUAAUGGUAGCGCGUCUCCCUCCUAAGGAGAAGCCUGCGGGUUCCAGUCCCGUACGGAACG [C5A U8C A21G A45C G56C]	0.554
GUUCAGUUGGCGUAAUCGUAACGCGUCUCCCUCCUAAGGAGAAAACUGCGGGUUCGAGUCUCGUACGGAACG [C5A G17C G44A C61U]	≤ 0.5
GUUCAGUUGGCGUAAUGGUAACGCGUCUCCCUCCUAAGGAGAAGACUGCGGGUUCGACUCCCGUACGGAACG [C5A G58C]	0.867
GUUCAGUUGGCGUAAUGGUAACGCGUCUCCCUCCUAAGGAGAAGACUGCGGGUUCGAAUCCCGUACGGAACG [C5A G58A]	0.909
GUUCAGUUGGCGUAAUGGUAACACGUCUCCCUCCUAAGGAGAAGAUUGCCGGUUCGAGUCACGUACGGACCG [C5A G23A C46U G50C C61A A70C]	≤ 0.5
GUUCAGUUGGCGUAAUGCUAACGCGUCUCCCUCCUAAGGAGAAGACUGCGGGUUCGAGUCCCGUACGGAACG [C5A G18C]	0.569
GUUCAGCUGGCGUAAUGGUAAGGUGUCUCCCUCCUACGGAGAAGACUGCGCGUUUGAGGCCCGUACGGAACG [C5A U7C C22G C24U A37C G51C C55U U59G]	≤ 0.5
GUUCAGCUGGCGUAAUGGAAACGCGUCUCCCUCCUAACGAGGAGACUGGGGGUUAGCGUCCCGUACGGAACG [C5A U7C U19A G38C A42G C49G C55A A57C]	≤ 0.5
GUUCAGUUGGCGUAAUGGUAACGCGUCUCCCUCCUAAGGAGAAGACUGCGGGUUCGAGUCCCGUACAGUACG [C5A G67A A69U]	0.523
GUUCAGUUGGCGUAAUGGUAACGCGUCUCCCUCCUAAGGAGAAGACUGCGGGUUCAAGUCCCGUACGGAACG [C5A G56A]	1
GUUCAGUUGGCGUAAUGGUAACGCGUCUCCCUCCUAAGGAGAAGACUGCGGGUUCCAGUCCCGUACGGAACG [C5A G56C]	0.666

Variant	yeast fitness
GUUCAGUUGGCGUAAUGAUAACGCGUCUCCCUCCUAAGGAGAAGACUGCGGGUUCGAGUCGCGCACGGAACG [C5A G18A C61G U64C]	≤ 0.5
GUUCAGAUGGCGUAAUGGUAACGCGUCUCCCUCCUAAGGAGAAGACUGCGGAUUCGAGUCCCGUACAGAACG [C5A U7A G52A G67A]	≤ 0.5
GUUCAGUUGGCGUAAUGGUAACGCCUCUCCCUCCUAAGGAGAAGACUGCGGGUUCGAGUCCCGUACGGAACG [C5A G25C]	0.86
GUUCAGUUGGCGUAAUGGUAACGCAUCUCCCUCCUAAGGAGAAGACUGCGGGUUCGAGUCCCGUACGGAACG [C5A G25A]	1.03
GUUCAGCUGGCGUAAUGGUAACGCGUCUCCUUCCUAAGGAGAAGACUGCGGGUUCGAGUCCCGUACGGAACG [C5A U7C C31U]	0.605
GUUCAGUUGGCGUAAUGAUAACGCAUCUCCUUCCUAAGGAGAAGACUGCGGGUUCGAGUCCCGUACGGAACG [C5A G18A G25A C31U]	≤ 0.5
GUUCAGCUGGCGUAAUGGCAACGCGUCUCCCUCCUAAGGAGAAGACUGCGGGUUCGAGUCCCGUACGGAACG [C5A U7C U19C]	≤ 0.5
GUUCAGUUGGCGUAAUGGUAACGCGUCUCCCUCCUAAGAAGAAGACUGCGGGUUCGAGACCCGUACGGAACG [C5A G39A U59A]	≤ 0.5
GUUCAGUUGGCGUAAUGGUAACGCAUCUCCCUCCUAAGGAGAAGACUGCGGGUUCGACUCCCGUAUGGAACG [C5A G25A G58C C66U]	≤ 0.5
GUUCAGUUGGCGUAAUGGUAACGCGUCUCCCUCCUAAGGAGAACACUACGAGUUCGAGUCCCGUACGGAACG [C5A G44C G48A G51A]	0.609
GUUCAGUUGGCGUAAUGAUAACGCAUCUCCUUCCUAAGGAGAAGACUGCGGGUUCGAGUCUCGUACGGAACG [C5A G18A G25A C31U C61U]	0.562
GUUCAGUUGGCGUAAUGGUAACGCGUCUCCCUCCUAAGCAGAAGAGUGCGGGUUCGAGUCCCGUACGGAACG [C5A G39C C46G]	0.547
GUUCAGUUGGCGUAAUGGUAACGCGUCUCCCUCCUAAGGAGAAGACUGCGGAUUCGAGUCCCAUACGGAACG [C5A G52A G63A]	≤ 0.5
GUUCAGUUGGCGUAAUGGUAACGCAUCUCCCUACUAAGGUGAAGACUGCGGGUUCGAGUCCCGUACGGUACG [C5A G25A C33A A40U A69U]	≤ 0.5
GUUCAGUUGGCGUAAUGGUAACGCAUCCCCUUCCUAAGGCGGAGACUGCGGGUUCGAGUCCCGUACGGCACG [C5A G25A U28C C31U A40C A42G A69C]	≤ 0.5
GUUCAGUUGGCGUAAUGGUAACGCGUCUCCCUCCUAAGGAGAAGACUGCGGAUUCGAGUCCCGUACGAAACG [C5A G52A G68A]	≤ 0.5
GUUCAGUUGGCGUAAUGGUAACGCGUCUCCCUCCUAAGAAGAAGACUGUGGGUUCCAGUCCCGUACGGAACG [C5A G39A C49U G56C]	≤ 0.5
GUUCAGUUGGCGUAAUGGUAACGCGUCUCCCUCCUAAGGAGAAGACUGCGGGUUCGAGUCCCGUACAGAACG [C5A G67A]	0.933
GUUCAGUUGGCGUAAUGGUAACAUGUCUCCCUCCUAAGGAGAAGACUGCGGGUUCGAGUCCCGUACGGAACG [C5A G23A C24U]	0.561
